Shown are actives, neighbours in structure and some others; about 3.9% of the full set was active somewhere.
FXN GAA850 act: activators of GAA850 frataxin (FXN) promoter | HEK293 lucGAA850 FXN promoter luciferase reporter, 24 h; percent of 10 µM SAHA response | activation, % at 6 µM | 360,000 tested, 0.56% active | AID 540364;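 active = activation above the average of all compounds screened plus 3 SD, cutoff fixed separately per campaign, cut at about 7.5% in these data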;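 note: 0% = DMSO wells and 100% = 10 µM SAHA wells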
SR-BI DiI-HDL act: activators of SR-BI mediated HDL lipid uptake | 320,000 tested, 0.096% active | CHO ldlA[mSR-BI] cells, DiI-HDL uptake fluorescence, 3 h; 100 = double the neutral-control signal | activation, % at 12.5 µM | AID 504775;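 active = mean replicate activation of at least 60% and every replicate at or above 60%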;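 note: 0% = median plate neutral-control signal and 100% = twice that signal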
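Test system: SR-BI-overexpressing, LDLR-lacking CHO cells; Also added: labelled HDL, 10 µg/mL; Measured by: bottom-read cell fluorescence after medium removal, ex 550/em 595 nm; Timing: 3 h uptake period with compound, 37 °C; Buffer or medium: F12, 0.5% BSA, 25 mM HEPES; Doses: single compound concentration, delivered by pin transfer.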
AHR activator: human AHR activation; AHR-responsive luciferase reporter cells, luminescence; activation, % at 5 µM; 320,000 tested, 2.5% active; in the data active = activation above about 47%;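 note: 0% = vehicle wells and 100% = reference agonist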
Target sequence (P35869 whole entry, looked up): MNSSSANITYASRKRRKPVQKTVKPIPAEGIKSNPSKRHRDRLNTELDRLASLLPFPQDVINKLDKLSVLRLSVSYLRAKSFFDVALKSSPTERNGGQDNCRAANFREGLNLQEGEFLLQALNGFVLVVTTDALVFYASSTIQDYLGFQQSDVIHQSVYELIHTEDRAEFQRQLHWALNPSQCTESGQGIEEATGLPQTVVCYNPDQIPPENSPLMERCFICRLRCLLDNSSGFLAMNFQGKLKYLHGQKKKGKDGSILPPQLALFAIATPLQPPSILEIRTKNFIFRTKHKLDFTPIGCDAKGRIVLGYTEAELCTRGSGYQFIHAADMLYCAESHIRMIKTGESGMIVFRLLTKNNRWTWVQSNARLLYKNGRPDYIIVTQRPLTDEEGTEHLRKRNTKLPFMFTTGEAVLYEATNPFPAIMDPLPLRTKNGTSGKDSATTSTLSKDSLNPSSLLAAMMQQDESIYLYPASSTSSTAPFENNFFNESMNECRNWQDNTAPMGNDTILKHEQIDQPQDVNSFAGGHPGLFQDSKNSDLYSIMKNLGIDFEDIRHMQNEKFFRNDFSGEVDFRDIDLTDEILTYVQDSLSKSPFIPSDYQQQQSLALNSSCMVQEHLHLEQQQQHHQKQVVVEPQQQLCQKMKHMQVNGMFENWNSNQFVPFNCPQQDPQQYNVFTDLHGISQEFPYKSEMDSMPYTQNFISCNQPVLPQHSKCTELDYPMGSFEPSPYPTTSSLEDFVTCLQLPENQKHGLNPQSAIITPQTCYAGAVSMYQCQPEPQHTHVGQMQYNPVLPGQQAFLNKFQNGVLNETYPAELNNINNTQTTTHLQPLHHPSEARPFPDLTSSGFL
HIF activator: HIF pathway transcriptional activation; U2OS HRE-luciferase reporter, luminescence; normalized: DMSO 0%, desferrioxamine 100%; activation, % at 7.5 µM (by protocol); 300,000 tested, 0.32% active; AID 1910;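 active = mean activation of at least 10% of the iron chelator positive control signal, with at least half of replicates also reaching 10%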
ABCB6 inh 2: human ABCB6 transporter inhibition | Q9NP58 | K562-ABCB6 porphyrin accumulation, flow cytometry, 1 h; active compounds read low | fluorescence ratio to DMSO, % at 10 µM | 360,000 tested, 0.19% active | AID 602162;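 active = fluorescence ratio to DMSO below 75%, the collection mean minus 3 SD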;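 note: signal is porphyrin accumulated inside mitochondria; 100% equals median channel fluorescence of DMSO control wells; lower ratio means ABCB6 inhibition with less porphyrin fluorescence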
SR-BI HDL uptake: mouse SR-BI HDL lipid transfer inhibition; Q61009; ldlA[mSR-BI] CHO cells, DiI-HDL uptake fluorescence, 3 h; inhibition, % at 12.5 µM; 320,000 tested, 0.96% active; AID 488896;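 active = mean replicate inhibition of at least 70% and a set share of replicates each scoring 70 or more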;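 note: 0% = median of neutral control wells and 100% = median of positive control wells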
AHR act confirm: human AHR activation, confirmation. shares compounds with AHR activator. human cells, AHR-responsive luciferase reporter, luminescence. activation, % at 9 µM. 2,300 tested, 87% active. AID 2845; in the data active = activation above about 49%;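 note: HepG2 hepatoma cells carrying a DRE-driven firefly luciferase reporter; 0% = vehicle wells and 100% = reference agonist wells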
PXR counter: counter-screen for AHR activators: human PXR activators. shares compounds with AHR activator. cell-based PXR reporter, luciferase luminescence. activation, % at 11.6 µM. 2,300 tested, 88% active; in the data active = activation above about 11%;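 note: human hepatoma DPX-2 cells expressing full-length human PXR; 0% = DMSO and 100% = reference agonist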
The depositor's hits bear a star; / = no result shown.

SMILES	FXN GAA850 act	SR-BI DiI-HDL act	AHR activator	HIF activator	ABCB6 inh 2	SR-BI HDL uptake	AHR act confirm	PXR counter
CCCCNC(=O)NC1(C(F)(F)F)Oc2ccccc2O1	1.7	1.7	1.8	0.3	101.0	-1.7	/	/
Fc1ccc(/C=N/Nc2ncnc3nc[nH]c23)cc1F	5.5	-1.6	103.3*	2.1	98.0	1.6	64.5*	32.4*
Oc1ccccc1-c1cc(-c2ccccc2Cl)[nH]n1	4.5	-32.8	96.0*	-0.2	103.0	32.8	114.9*	18.5*
Cc1ccc(C)c(NC(=S)c2ccc3ccccc3n2)c1	4.7	-12.8	88.0*	3.5	87.0	12.8	104.5*	15.6*
O=C(NCc1ccco1)c1cccc(S(=O)(=O)N2CCc3ccccc32)c1	3.2	25.7	-2.3	-0.2	98.0	-25.7	/	/
CCN(CC)S(=O)(=O)c1cccc(NC(=O)COc2ccc(C#N)cc2OC)c1	1.4	-14.4	1.4	-0.2	101.0	14.4	/	/
CCN(CC)CCNc1nc2cc(OC)c(OC)cc2c2nc(-c3ccccc3)nn12	-4.2	5.6	90.4*	1.5	94.0	-5.6	16.6	4.6
COc1cc(OC)cc(C(=O)Nc2cccc(NC(C)=O)c2)c1	3.5	-25.4	0.0	0.0	98.0	25.4	/	/
Nc1nc(Nc2ccc(Cl)cc2)nc(NCCO)c1[N+](=O)[O-]	2.3	/	110.9*	0.5	98.0	/	193.0*	24.6*
Cc1nc2ccc(S(=O)(=O)Nc3cccc(-c4nc5cccnc5s4)c3)cc2s1	0.5	36.8	14.0	0.2	100.0	-36.8	/	/
CN1CCN(CCCNC(=O)c2cc3c(-c4ccc(Cl)cc4)nn(C)c3s2)CC1	0.9	-39.8	97.8*	/	97.0	39.8	101.7*	/
COc1ccccc1C(=O)Nc1ccc2c(C)cc(=O)oc2c1	2.6	-21.6	97.8*	-25.9	103.0	21.6	98.3*	40.6*
N#C/C(=C\c1cccnc1)c1nc2ccccc2[nH]1	-1.0	/	45.5	0.0	100.0	/	/	/
CCCc1cc(=O)[nH]c(SCC(=O)N(C)Cc2ccccc2)n1	-0.2	1.0	7.0	0.4	92.0	-1.0	/	/
Cc1cccc2sc(NNC(=O)C3COc4ccccc4O3)nc12 (centres undefined)	2.2	-5.9	94.5*	0.2	100.0	5.9	41.0	19.8*
O=C(NCc1ccco1)C(Cc1ccccc1)N1C(=O)c2ccccc2C1=O (centres undefined)	-1.0	23.0	111.7*	0.0	99.0	-23.0	92.7*	66.1*
Cc1[nH]n(C(N)=S)c(=O)c1N=Nc1cccc(C(F)(F)F)c1	3.0	-15.1	143.3*	3.5	100.0	15.1	73.7*	21.3*
C=CCNC(=O)c1cc(-c2ccncc2)nc2c(C)cc(C)cc12	1.1	-13.9	80.7*	-0.2	92.0	13.9	65.2*	44.8*
CCn1c(CNc2ccc(F)cc2)nnc1SCC#N	1.2	20.2	21.5	-0.3	100.0	-20.2	/	/
Oc1ccc(Br)cc1C=Nc1ccc(Cl)cc1	1.9	0.9	-2.6	2.5	98.0	-0.9	/	/
CCOC(=O)Cn1c(CN2CCN(C(c3ccccc3)c3ccccc3)CC2)nc2c1c(=O)n(C)c(=O)n2C	0.8	-18.4	-1.5	-0.3	91.0	18.4	/	/
O=C(NCCN1CCOCC1)c1ccc(CS(=O)c2ccccc2Cl)o1 (centres undefined)	1.1	21.1	-0.2	-0.6	102.0	-21.1	/	/
CC(=O)Nc1ccc(-c2cc(-c3ccccc3)nc(-c3ccccc3)n2)cc1	2.9	-44.7	9.1	-0.4	97.0	44.7	/	/
O=C1C(Cl)=C(N2CCOCC2)C(=O)N1CCc1ccccc1	3.5	-22.2	92.1*	1.7	99.0	22.2	116.7*	16.2*
COc1ccccc1-n1cc(-c2ccccc2)[nH]c1=S	-0.9	/	102.3*	2.2	94.0	/	105.7*	48.5*
SMILES	FXN GAA850 act	SR-BI DiI-HDL act	AHR activator	HIF activator	ABCB6 inh 2	SR-BI HDL uptake	AHR act confirm	PXR counter
COc1ccccc1Nc1nc2ccccc2[nH]1	1.8	-11.5	119.4*	2.7	96.0	11.5	62.9*	35.3*
COC(=O)Nc1ccc(NC(C)=O)cc1	-2.8	5.6	-1.7	-0.9	104.0	-5.6	/	/
N#C/C(=C1/CCCCCN1)c1nc2ccccc2[nH]1	4.2	-20.6	115.1*	3.1	96.0	20.6	143.9*	48.4*
CN(CCNC(=O)c1cc2c(=O)n(C)c3ccccc3c2n1C)Cc1ccccc1	-0.7	-25.1	33.5	-0.1	100.0	25.1	/	/
Cc1cccc(Nc2nc(-c3ccc(F)cc3)cs2)n1	6.2	-65.0	79.5*	2.7	98.0	65.0	110.9*	10.3*
O=C(Nc1cccc(N2CCCC2)c1)c1cccs1	1.7	-44.4	88.2*	0.6	110.0	44.4	91.8*	37.3*
Cc1cc(=O)oc2cc(O[C@@H]3O[C@H](CO)[C@@H](O)[C@H](O)[C@H]3O)ccc12	-2.0	/	0.2	2.6	98.0	/	/	/
O=C1c2ccccc2C(O)(c2ncc[nH]2)N1CCc1ccccc1 (centres undefined)	-1.0	23.6	97.5*	0.4	97.0	-23.6	105.3*	24.2*
CCCCN(CC)C(=O)CSc1nc2n[nH]c(C)c2c(=N)n1-c1cccc(C)c1	-1.7	-17.6	86.1*	-0.2	100.0	17.6	46.3	146.5*
Cc1cc(C)c2sc(NNC(=O)C3COc4ccccc4O3)nc2c1 (centres undefined)	-2.8	-3.1	103.0*	/	97.0	2.3	69.4*	24.8*
Cc1cc(C)nc(NC(=NCCc2c[nH]c3ccccc23)NC(=O)Nc2ccc(Cl)c(Cl)c2)n1	1.4	-48.1	5.5	0.0	92.0	48.1	/	/
N#Cc1nc(-c2ccc(F)cc2)oc1NCCCn1ccnc1	/	/	106.0*	0.9	/	/	97.4*	30.3*
CC(C)CNC(=O)c1cc(-c2ccco2)on1	3.5	19.6	1.4	5.4	102.0	-19.6	/	/
O=C(N/N=C/c1cc2cc3c(cc2nc1Cl)OCCO3)c1ccccc1O	0.8	-18.4	5.5	1.0	101.0	18.4	/	/
Oc1cccc(-c2nc3ccccc3s2)c1	0.4	0.1	85.8*	-0.3	96.0	-0.1	58.3*	12.0*
O=C(O)c1ccc(NC(=O)c2ccccc2NC(=O)c2cccc(F)c2)cc1	1.8	11.3	3.0	-0.5	98.0	-11.3	/	/
NC(=O)c1c(NC(=O)c2ccc(F)cc2)sc2c1CCC2	3.9	-13.4	173.7*	3.2	97.0	13.4	100.1*	37.1*
COc1ccc(-c2csc(Nc3cccc(C)n3)n2)cc1	6.5	-44.2	87.9*	4.0	99.0	44.2	96.5*	19.0*

Screening data (PubChem)
